This is an account of results in ChEMBL document CHEMBL4017489, “Design, Synthesis, and Evaluation of New Selective NM23-H2 Binders as c-MYC Transcription Inhibitors via Disruption of the NM23-H2/G-Quadruplex Interaction” (J Med Chem, 2017).

The assay deals with Nucleoside diphosphate kinase B (Homo sapiens, UniProt P22392). Description: Binding affinity to N-terminal NT-647-NHS labeled NM23-H2 (unknown origin) after 30 mins by MST analysis. In a few lines: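 NM23-H2 N-terminally labeled with RED-NHS dye (20 μM protein, 30 min dark, RT), free dye removed; 200 nM labeled protein with compound from 500 μM, 16 twofold steps, 30 min RT in 50 mM Tris-HCl pH 7.4, 150 mM NaCl, 10 mM MgCl2, 0.05% Tween-20; KD at half-plateau.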
Nucleoside diphosphate kinase B, sequence (P22392 whole entry): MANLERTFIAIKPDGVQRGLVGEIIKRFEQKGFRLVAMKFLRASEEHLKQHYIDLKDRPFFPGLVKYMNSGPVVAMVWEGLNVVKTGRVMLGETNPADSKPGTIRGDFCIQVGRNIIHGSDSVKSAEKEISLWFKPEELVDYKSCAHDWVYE

The structures appear in SMILES notation.

In the case of `CN(C)CCCNc1cc2nc3n(c(=O)c2cc1F)CC/C3=C\c1ccc(OCc2ccccc2)cc1O`, the Kd was found to be 2000 nM.
